# PMC3448169 (mBio, 2012)
# Entries after “also recorded” stand apart in the source; their conditions may differ. Ends that are not written are not given here. * marks the point of attachment. Biotin = O=C1N[C@H]2[C@H](CS[C@H]2CCCCC(=O)*)N1; Ahx = NCCCCCC(=O)O
# T1: rabbit muscle aldolase (Oryctolagus cuniculus, UniProt P00883)
# T1 sequence (P00883 1-364): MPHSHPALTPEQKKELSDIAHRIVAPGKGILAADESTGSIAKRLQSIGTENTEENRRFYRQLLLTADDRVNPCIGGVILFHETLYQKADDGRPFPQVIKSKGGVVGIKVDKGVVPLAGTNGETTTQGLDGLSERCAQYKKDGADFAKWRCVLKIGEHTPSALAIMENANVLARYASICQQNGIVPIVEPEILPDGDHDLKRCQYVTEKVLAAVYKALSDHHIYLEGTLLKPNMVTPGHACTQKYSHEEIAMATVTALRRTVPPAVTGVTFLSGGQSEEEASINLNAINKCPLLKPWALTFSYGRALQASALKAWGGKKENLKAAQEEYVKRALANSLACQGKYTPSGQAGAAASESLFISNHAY
# B1: rabbit muscle aldolase (enzyme, UniProt P00883 1-364, looked up)
# chain: T1 sequence (P00883 1-364)
# B2: RH4 C-terminal cytoplasmic tail peptide (peptide)
# peptide: {Biotin-Ahx}-EDEVEDEVEDEDENENEVENENEDFNDI
# B3: RH1 C-terminal cytoplasmic tail peptide (peptide)
# peptide: {Biotin-Ahx}-KQEDKEQEKQQQNDFVCDNNKMDDKSTQKYGRNQEEVMEISFDNDYI
# What was measured:
# yeast GAPDH = assay: GAPDH pulldown assay with biotinylated peptides on streptavidin-agarose beads; type: binding; conditions: pulldown competition, 10 mM NADH
# Outline: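 Test peptides carried an N-terminal biotin–Ahx linker, were dissolved in 20 mM Tris-HCl pH 8.0 at 0.5 mg/ml, and were bound to streptavidin-agarose for 1 h at RT, then washed. After four washes, bound protein was boiled in reducing LDS buffer and run on 4–12% bis-Tris gels.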
# rabbit muscle aldolase [1] = biological target: T1, rabbit muscle aldolase; assay: SPR analysis of aldolase binding to immobilized peptides; conditions: SPR sensorgrams, aldolase 50 to 800 nM
# Outline: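 CM5 chips at 25°C carried amine-coupled NeutrAvidin with captured biotinylated peptides (0.5 µg/ml). Rabbit muscle aldolase was injected in 10 mM HEPES pH 7.5/100 mM KCl/0.5 mM EDTA/1 mM MgCl₂/0.2% Tween 20, with F1-6P added in some runs. Flow was 20 µl/min, with 4 min association and 10 min dissociation, and glycine pH 2.5 regeneration. NeutrAvidin-only reference cells were subtracted. ka and kd came from global fits to a 1:1 Langmuir or a two-state model.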
# GAPDH = assay: SPR analysis of GAPDH binding to immobilized peptides; parameters: species or system yeast; conditions: curves did not fit the 1:1 or the two-state model, no KD determined
# [2] = biological target: BAEBL (EBA140) C-terminal cytoplasmic tail peptide (Plasmodium falciparum); assay: SPR
# [3] = biological target: B2; assay: SPR
# [4] = biological target: B3; assay: SPR
# rabbit muscle aldolase [5] = biological target: B1; assay: SPR
molecule,measurement,setting,value
YMFDQQINVVNSDLYSEGIYDDTTTF [JESEBL],GAPDH binding on adding the cofactor NADH,yeast GAPDH,blocked
same,binding to aldolase by SPR (qualitative),rabbit muscle aldolase [1],not to bind; also recorded: no binding was seen
same,GAPDH binding by SPR (qualitative),GAPDH,demonstrated binding
yeast GAPDH (glyceraldehyde-3-phosphate dehydrogenase) (from UniProt P00359 1-332) (enzyme),Kd,[2],0.461 µM
same,"ka1 (two-state model, step 1)",[2],10200 M^-1 S^-1
same,"kd1 (two-state model, step 1)",[2],0.016 s⁻¹
same,"kd2 (two-state model, step 2)",[2],0.003 s⁻¹
B1,"ka1 (two-state model, step 1)",[3],16000 M^-1 S^-1
same,"ka2 (two-state model, step 2)",[3],0.012 s⁻¹
same,"kd1 (two-state model, step 1)",[3],0.034 s⁻¹
same,"kd2 (two-state model, step 2)",[3],0.000269 s⁻¹
same,"ka1 (two-state model, step 1)",[4],45400 M^-1 S^-1
same,"ka2 (two-state model, step 2)",[4],0.018 s⁻¹
same,"kd1 (two-state model, step 1)",[4],0.082 s⁻¹
same,"kd2 (two-state model, step 2)",[4],0.000647 s⁻¹
{Biotin-Ahx}-ETLGEEDKDLDEPEQFRLPEENEWN [TRAP (thrombospondin-related anonymous protein) C-terminal cytoplasmic tail peptide],Kd,rabbit muscle aldolase [5],0.106 µM
{Biotin-Ahx}-NDHLSNYADKEEIIEIVFDENEEKYF [RH2b C-terminal cytoplasmic tail peptide],Kd,rabbit muscle aldolase [5],0.214 µM
same,koff,rabbit muscle aldolase [5],0.000183 s⁻¹
same,kon,rabbit muscle aldolase [5],856 M⁻¹ s⁻¹
B2,Kd,rabbit muscle aldolase [5],0.047 µM
B3,Kd,rabbit muscle aldolase [5],0.061 µM
